# CAL PDZ FP-1: CAL PDZ (human) peptide binding inhibition | Q9HD26 | AID 602252 | purified CAL PDZ, TMR-peptide fluorescence polarization, 1 h | inhibition, % at 24.9 µM | hit rate 0.92% among 300,000;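 active = mean inhibition of at least 30% with at least half of replicates also reaching 30%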;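 note: 0% = DMSO neutral control and 100% = excess unlabeled competitor peptide PRC23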
# CAL PDZ FP-2: human CAL PDZ-peptide interaction inhibition; purified CAL PDZ, TMR-peptide fluorescence polarization, 1 h; inhibition, % at 20 µM; AID 504414; hit rate 0.02% among 330,000;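 active = highest replicate inhibition of at least 40%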;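 note: plate controls were DMSO neutral control wells for no effect and unlabeled competitor peptide control wells for full effect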
#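 Assay system – tagged CAL PDZ protein CerCALP, purified · Timing – 1 h at RT · Compound – single point, 20 µM · Measured by – fluorescence polarization from S- and P-plane intensities, G-factor corrected · Evaluation – inhibition from polarization loss · Probe or stimulus – TMR reporter peptide T*-PRC34 · Buffer or medium – pH 7.4 phosphate-saline buffer, reducing agent, detergent, IgG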
# Keap1 Nrf2 FP: disrupts human Keap1 binding to Nrf2 peptide. hit rate 0.15% among 340,000. Keap1 Kelch-Nrf2 peptide fluorescence polarization, 1536-well. inhibition, % at 9.4 µM. AID 504523. Q14145; in the data active = inhibition above about 12%;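 note: human Keap1 Kelch domain with fluorescein labeled Nrf2 9mer peptide probe; 0% = neutral control wells and 100% = peptide positive control; higher means more block of Keap1 binding to Nrf2 peptide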
# Target sequence (Q14145 whole entry, looked up, the tested form may be a part): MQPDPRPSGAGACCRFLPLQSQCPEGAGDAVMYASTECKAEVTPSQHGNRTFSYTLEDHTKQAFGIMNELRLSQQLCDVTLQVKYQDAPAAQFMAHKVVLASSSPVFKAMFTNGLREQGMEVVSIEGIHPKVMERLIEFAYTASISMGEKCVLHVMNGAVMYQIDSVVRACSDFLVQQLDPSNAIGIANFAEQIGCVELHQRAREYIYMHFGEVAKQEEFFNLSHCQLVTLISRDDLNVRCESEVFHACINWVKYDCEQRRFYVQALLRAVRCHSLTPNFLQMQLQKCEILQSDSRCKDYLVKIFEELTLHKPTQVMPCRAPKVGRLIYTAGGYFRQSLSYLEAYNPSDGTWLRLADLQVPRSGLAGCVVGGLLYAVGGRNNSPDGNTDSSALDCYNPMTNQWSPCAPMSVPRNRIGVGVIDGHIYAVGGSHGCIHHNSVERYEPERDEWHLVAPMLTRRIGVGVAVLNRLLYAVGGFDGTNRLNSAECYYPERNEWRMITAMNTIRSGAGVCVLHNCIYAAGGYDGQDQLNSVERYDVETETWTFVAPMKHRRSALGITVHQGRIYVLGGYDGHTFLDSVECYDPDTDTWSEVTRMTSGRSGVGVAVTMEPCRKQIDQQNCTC
# RTF Ca sens act: increases calcium sensitivity of human cardiac regulated thin filaments; hit rate 0.24% among 340,000; activation, % at 7.2 µM; IANBD-labeled TnC RTF fluorescence at EC20 calcium; 0% EC20 calcium, 100% full calcium;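 active = activation above the mean over all tested compounds plus 3 SD, cut at about 30% in these data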;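 note: rise in fluorescence read as greater calcium sensitivity of cardiac thin filaments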
# LANA DNA inh: inhibitors of KSHV LANA C-terminal domain DNA binding | inhibition, % at 9 µM | AID 504423 | hit rate 0.078% among 340,000 | MBP-C-LANA/FAM-LBS DNA binding, fluorescence polarization;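 active = highest replicate inhibition at or above 60% at 9 µM, even if other replicates fall short; inactive = all replicates below 60% inhibition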;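 note: 0% = neutral control wells and 100% = 4 µM acridine orange control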
# RTF Ca sens inh: cardiac RTF calcium desensitization. hit rate 0.12% among 340,000. inhibition, % at 7.15 µM. AID 493244. IANBD-labeled cardiac RTF, Ca2+ fluorescence;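 active = inhibition above the mean inhibition of all tested compounds plus 3 SD, cut at about 17% in these data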;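 note: assay run at fixed EC70 calcium of 1.6 mM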
# * hit, by the source's call; . = no result given. Only some compounds are listed: those with a hit (about 1.3% of all), similar ones and a draw of the others.
SMILES,CAL PDZ FP-1,CAL PDZ FP-2,Keap1 Nrf2 FP,RTF Ca sens act,LANA DNA inh,RTF Ca sens inh
CCOC(=O)c1ccc2ncc(C(=O)OCC)c(NCCN3CCOCC3)c2c1,4,-2,-1,5,0,-4
O=C(CCC(=O)N1CCOCC1)c1ccc(F)cc1,33*,-6,2,1,-1,-5
C/C(=N\Nc1ccc(Cl)c(C(=O)O)c1)c1cccs1,-11,-3,-1,3,4,-3
CCOC(=O)N1CCN(C(=O)c2ccc3c(=O)n(-c4ccc(OC)cc4OC)c(=S)[nH]c3c2)CC1,82*,-3,3,3,1,-10
N#CCc1ccc(OC(=O)Nc2ccccc2)cc1,114*,.,-6,-6,0,6
CCCCOc1ccc(C(=O)NCC(=O)NCc2ccncc2)cc1,-2,0,2,0,1,-1
CC1CCN(CCn2c(=S)[nH]c3cc4c(cc3c2=O)OCO4)CC1,-5,-3,-8,4,-2,-8
CN1C2CCC1/C(=C/c1cccn1C)C(=O)/C2=C\c1cccn1C,.,0,-262,367*,-78,-290
COc1cc(/C=C(\C#N)c2nc3ccc(C)cc3[nH]2)c([N+](=O)[O-])cc1OC,-2,-3,3,-1,-3,-1
CC(=O)c1cccc(S(=O)(=O)N2CCC(C(=O)OC3CCOC3=O)CC2)c1 (centres undefined),.,0,-4,-1,0,-6
CC(=O)NC1C(=O)N(CCN2CCOCC2)c2ccc(C)cc21 (centres undefined),64*,40,0,0,2,-10
C=CCn1c(=O)[nH]c2nc3cc(N=CN(C)C)c(C)cc3nc2c1=O,-4,0,-1,131*,23,-141
O=C(N/C(=C/c1ccccc1)C(=O)N1CCCCC1)c1ccco1,-1,-3,-1,-1,1,1
NC(=O)c1oc2ccccc2c1NC(=O)c1ccc([N+](=O)[O-])o1,-3,-2,5,-9,1,-4
S=C(N/N=C/c1ccc2ncccc2c1)Nc1ccccc1,33*,-3,-10,2,-2,0
COCCNC(=O)c1onc(CSc2ccc(F)cc2)c1C(=O)NCCOC,31*,-1,1,8,2,0
COc1ccc(/C=N/N=C2/NC(=O)C(CC(=O)NC(N)=O)S2)cc1 (centres undefined),49*,0,-6,-2,-1,-4
CCCCn1c(N)c(N(CC)C(=O)C2CCCC2)c(=O)[nH]c1=O,-1,0,7,1,1,-8
CCCN(C(=O)Cn1c(C(F)(F)F)nc2ccccc21)C1CCS(=O)(=O)C1 (centres undefined),-9,0,-1,1,0,-1
CN(CC(=O)Nc1ccc(F)cc1)C(=O)COC(=O)C1=COCCO1,.,0,1,0,1,-6
CCOC(=O)C1=C(COC(=O)COc2cccc(C)c2C)NC(=O)NC1C (centres undefined),-7,0,-2,0,3,-2
Cc1ccc([N+](=O)[O-])cc1S(=O)(=O)Nc1ccc(C(=O)NCC2CCCO2)cc1 (centres undefined),-4,0,-8,-5,-3,-5
CCN1/C(=C\C=C2\C(=O)N(C)C(=S)N2C)Sc2ccccc21,-3,0,-2,15,-1,-17
COC(CNS(=O)(=O)c1cc2c3c(c1)CCN3C(=O)CC2)OC,48*,-1,-4,4,1,0
O=C(c1ccc(N2CCCC2)c([N+](=O)[O-])c1)N1CCc2ccccc2C1,.,-1,-1,-17,1,-12
SMILES,CAL PDZ FP-1,CAL PDZ FP-2,Keap1 Nrf2 FP,RTF Ca sens act,LANA DNA inh,RTF Ca sens inh
COCCN(C(=O)COC(=O)CNC(=O)c1ccc(C)cc1)c1c(N)n(Cc2ccccc2)c(=O)[nH]c1=O,.,1,-5,-5,0,-6
COc1cccc(-n2cnnc2SCC(=O)NC2CC2)c1,-4,1,-1,-3,0,-13
CCCOc1ccc(C(=O)O)cc1,77*,1,-1,-1,2,-2
Nc1ccc2c(O)cc(S(=O)(=O)O)cc2c1,-15,-2,0,58*,51,-63
CCNc1cccc2c1C(=O)N(C)C2=O,0,-2,-1,46*,0,-67
Cc1ccc(C)c(NC(=O)/C(C#N)=C/c2cn(CC(=O)NCc3ccco3)c3ccccc23)c1,44*,-1,2,8,0,1
COC(=O)c1ccc2nc(NC(=O)COC(=O)CSc3nc(C)cc(C)n3)sc2c1,11,-4,1,5,1,10
Cc1ccc(NC(=O)C(c2ccc(Cl)cc2)N2CCOCC2)cc1 (centres undefined),43*,-2,2,-3,-2,-7
CC(=O)N1CCc2cc(S(=O)(=O)NC(C(=O)NC(C)c3ccccc3)C(C)C)ccc21 (centres undefined),1,-1,-3,-4,1,-2
O=C(COC(=O)c1ccccc1O)Nc1cccc(S(=O)(=O)NC2=NCCCCC2)c1,35*,-2,4,8,-1,-3
COc1ccc2cc(CCNC(=O)c3ccc(S(=O)(=O)N4CCOCC4)cc3)c(=O)[nH]c2c1,-3,-3,-2,0,2,-4
Cc1ccc(S(=O)(=O)c2cc(Nc3ccccc3)ccc2O)cc1,-3,-1,0,-7,-1,-2
CCOC(=O)C(/C=N/c1cc(C)nn1-c1ccccc1)=C(\C)O,61*,-2,1,9,3,-1
Cc1ccc(NC(=O)CN(C)C(=O)c2ccc3[nH]c4c(c3c2)CC(C)CC4)cc1 (centres undefined),74*,0,0,-4,0,6
O=C(Nc1ccnn1C1CCN(CC2CC=CCC2)CC1)c1ccccc1Cl (centres undefined),51*,1,3,5,1,-10
O=C(NNS(=O)(=O)c1ccccc1[N+](=O)[O-])c1cccc(Br)c1,51*,-1,-1,-4,-3,-3
Cc1ccccc1NC(=O)Cc1ccccc1,70*,-2,-3,-1,1,-5
O=C(NC1CCSc2ccccc21)c1cccc(Cl)c1 (centres undefined),-4,-2,6,-4,-1,4
O=c1cc2oc3cc(O)c(O)cc3c(-c3ccccc3O)c-2cc1O,26,47*,49*,51*,146*,-23
NC(=O)NC(=O)C(c1ccccc1)N1CCN(S(=O)(=O)c2ccc(Br)s2)CC1 (centres undefined),-3,-1,0,-5,1,-6
CCN(CC)c1ccc2cc(C(C)=O)c(=O)oc2c1,2,-1,-74,153*,7,-186

# High-throughput results deposited in PubChem by several laboratories.
